In ChEMBL document CHEMBL4825712:
Active and inactive are the calls of the source. No cut-off for these calls is given here.

Legend:
Influenza A virus [1] = test: Antiviral activity against Influenza A virus A/WSN/33(H1N1) infected in human A549 cells assessed as reduction in poly(A) RNA/GAPDH mRNA level at 1 uM by smRNA FISH followed by fluorescence microscopy; assay type: functional, organism-based; conditions: A/WSN/1933(H1N1)
Influenza A virus [2] = test: Antiviral activity against Influenza A virus A/WSN/33(H1N1) infected in human A549 cells assessed as reduction in NS1 mRNA level by qRT-PCR analysis; assay type: functional, organism-based; conditions: A/WSN/1933(H1N1)
In short: (§1)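 A549 cells were pretreated for 1 h with 0.5 or 1 μM compound or 0.1% DMSO. They were then infected with A/WSN/33 at MOI 2 for 8 h with compound still present. Total RNA was isolated, reverse transcribed and analysed by qPCR for viral HA, NS1, M1 and M2 mRNA. Three independent experiments; mean ± SD.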

Influenza A virus [3] = test: Antiviral activity against Influenza A virus A/WSN/33(H1N1) infected in human A549 cells assessed as reduction in M1 mRNA level by qRT-PCR analysis; assay type: functional, organism-based; conditions: A/WSN/1933(H1N1); in short: as §1
Influenza A virus [4] = test: Antiviral activity against Influenza A virus A/WSN/33(H1N1) infected in human A549 cells assessed as reduction in NS mRNA level by smRNA FISH followed by fluorescence microscopy; assay type: functional, organism-based; conditions: A/WSN/1933(H1N1)
In short: (§2)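 A549 cells on gelatin-coated coverslips were infected with WSN at MOI 2 for 8 h. Cells were fixed in 4% PFA, held in 70% ethanol for 12 h at 4 °C, and hybridized with M, HA or NS smRNA-FISH probes at 37 °C for 4 h. After a formamide/SSC wash, nuclei were stained with Hoechst and imaged by fluorescence microscopy.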

[5] = target: Hemagglutinin (Influenza A virus (A/Puerto Rico/8/1934(H1N1))) (UniProt P03452); test: Inhibition of Influenza A virus A/WSN/33(H1N1) hemagglutinin assessed as inhibition of HA-mediated chicken erythrocytes membrane fusion at 0.08 to 5 uM incubated for 30 mins pH 5 by hemolysis inhibition assay; conditions: Influenza A virus (A/WSN/1933(H1N1)), dose 0.08-5 µM
In short: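 Chicken erythrocyte suspension was incubated on ice with WSN, with or without compound at a range of concentrations. The mixture was acidified to pH 5 and incubated at 37 °C for 30 min. NADH released by lysis was read at 340 as the fusion measure. Data are % of DMSO control; means of triplicates ± SD.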

Influenza A virus [6] = test: Antiviral activity against Influenza A virus A/Panama/1999 (H3N2) infected in human A549 cells assessed as log reduction in viral titer at 25 uM by standard plaque assay; assay type: functional, organism-based
In short: (§3)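 A549 cells were infected in the absence or presence of 25 μM compound. For A/WSN/1933 the MOI was 0.01 and infection ran 24 h. For A/Panama/1999 the MOI was 0.1 and infection ran 48 h. Viral titers were determined by standard plaque assay.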

Influenza A virus [7] = test: Antiviral activity against Influenza A virus A/WSN/33(H1N1) infected in human Primary bronchial epithelial cells assessed as reduction in M1 mRNA level at 1 uM by qRT-PCR analysis; assay type: functional, organism-based; conditions: A/WSN/1933(H1N1), Primary bronchial epithelial cell
Influenza A virus [8] = test: Antiviral activity against Influenza A virus A/WSN/33(H1N1) infected in human A549 cells assessed as viral replication measured after 24 hrs by immunofluorescence microscopy; assay type: functional, organism-based; conditions: A/WSN/1933(H1N1)
In short: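 A549 cells were infected with A/WSN/33 at MOI 0.01 for 24 h, then fixed in 4% formaldehyde and permeabilized with 0.1% Triton X-100. They were immunostained for NP with an Alexa-488 secondary plus DAPI and imaged on an image cytometer. Percent infection = NP-positive cells divided by total cells.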

Influenza A virus [9] = test: Antiviral activity against Influenza A virus A/WSN/33(H1N1) infected in human A549 cells assessed as reduction in M mRNA level by smRNA FISH followed by fluorescence microscopy; assay type: functional, organism-based; conditions: A/WSN/1933(H1N1); in short: as §2
Influenza A virus [10] = test: Antiviral activity against Influenza A virus A/Wyoming/03/2003 (H3N2) infected in human A549 cells assessed as reduction in infected cells up to 25 uM pretreated for 1 hr; assay type: functional, organism-based; conditions: dose microM <=25, time 1.0 hrs
Influenza A virus [11] = test: Antiviral activity against Influenza A virus A/WSN/33(H1N1) infected in human A549 cells assessed as reduction in HA level at 1 uM pretreated for 8 hrs measured by Western blot analysis; assay type: functional, organism-based; conditions: A/WSN/1933(H1N1)
In short: (§4)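 A549 cells were pretreated with 1 μM compound or 0.1% DMSO, then infected with A/WSN/33 at MOI 2 for 8 h. Lysates were analysed by western blot for viral proteins, with β-actin as loading control. Three independent experiments.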

Influenza A virus [12] = test: Antiviral activity against Influenza A virus A/WSN/33(H1N1) infected in human A549 cells assessed as reduction in M2 mRNA level by qRT-PCR analysis; assay type: functional, organism-based; conditions: A/WSN/1933(H1N1); in short: as §1
Influenza A virus [13] = test: Antiviral activity against Influenza A virus A/WSN/33(H1N1) infected in human A549 cells assessed as reduction in HA mRNA level by qRT-PCR analysis; assay type: functional, organism-based; conditions: A/WSN/1933(H1N1); in short: as §1
Influenza A virus [14] = test: Antiviral activity against Influenza A virus A/WSN/33(H1N1) infected in human A549 cells assessed as reduction in HA mRNA level by smRNA FISH followed by fluorescence microscopy; assay type: functional, organism-based; conditions: A/WSN/1933(H1N1); in short: as §2
Influenza A virus [15] = test: Antiviral activity against Influenza A virus A/WSN/33(H1N1) infected in human A549 cells assessed as reduction in NP protein level at 1 uM treated 1 hr after viral infection by Western blot analysis; assay type: functional, organism-based; conditions: A/WSN/1933(H1N1)
In short: (§5)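 A549 cells received 1 μM compound 1 h before infection, or 1 h or 2 h after infection. Infection was with WSN at MOI 2 for 8 h. Lysates were analysed by western blot for viral proteins.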

Influenza A virus [16] = test: Antiviral activity against Influenza A virus A/Vietnam/2506/2004 (H5N1) infected in human A549 cells assessed as log reduction in viral titer at 25 uM by standard plaque assay; assay type: functional, organism-based
Influenza A virus [17] = test: Antiviral activity against Influenza A virus A/WSN/33(H1N1) infected in human A549 cells assessed as reduction in M1 protein level at 1 uM treated 1 hr after viral infection by Western blot analysis; assay type: functional, organism-based; conditions: A/WSN/1933(H1N1); in short: as §5
Influenza A virus [18] = test: Antiviral activity against Influenza A virus A/WSN/33(H1N1) infected in human A549 cells assessed as reduction in M mRNA level at 1 uM treated 1 hr after viral infection by smRNA FISH followed by fluorescence microscopy; assay type: functional, organism-based; conditions: A/WSN/1933(H1N1)
In short: (§6)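 A549 cells received 1 μM compound either 1 h before infection or 1 h after infection. Infection was with WSN at MOI 2 for 8 h. Viral M mRNA was detected by smRNA-FISH and fluorescence microscopy.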

Influenza A virus [19] = test: Antiviral activity against Influenza A virus A/WSN/33(H1N1) infected in human A549 cells assessed as reduction in NP level at 1 uM pretreated for 8 hrs measured by Western blot analysis; assay type: functional, organism-based; conditions: A/WSN/1933(H1N1); in short: as §4
Influenza A virus [20] = test: Antiviral activity against Influenza A virus A/WSN/33(H1N1) infected in human A549 cells assessed as reduction in M1 level at 1 uM pretreated for 8 hrs measured by Western blot analysis; assay type: functional, organism-based; conditions: A/WSN/1933(H1N1); in short: as §4
Influenza A virus [21] = test: Antiviral activity against Influenza A virus A/WSN/33(H1N1)-PB2-Nanoluc virus infected in human HCT-116 cells assessed as decrease in Nano-luc at 1 uM pretreated for 1 hr followed viral infection incubated for 24 hrs by Nano-Glo luminescence assay; assay type: functional, organism-based; conditions: A/WSN/1933(H1N1)
Influenza A virus [22] = test: Antiviral activity against Influenza A virus A/California/07/2009 (HIN1) infected in human A549 cells assessed as reduction in infected cells up to 25 uM pretreated for 1 hr; assay type: functional, organism-based; conditions: A/California/07/2009(H1N1), dose microM <=25, time 1.0 hrs
Influenza A virus [23] = test: Antiviral activity against Influenza A virus wild-type A/WSN/1933 (H1N1) infected in human A549 cells assessed as log reduction in viral titer at 25 uM by standard plaque assay; assay type: functional, organism-based; in short: as §3
[24] = Selectivity index, ratio of CC50 for human A549 cells to IC50 for antiviral activity against Influenza A virus A/WSN/33(H1N1) infected in human A549 cells; assay type: toxicity, cell-based; conditions: read-out: Selectivity Index
In short: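 Ratio of CC50 to IC50. IC50 came from A549 cells pretreated 2 h with compound, then infected 24 h with WSN-PB2-Nanoluc at MOI 0.02 and read by Nano-Glo luminescence. CC50 was measured by CellTiter-Glo.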

Influenza A virus [25] = test: Antiviral activity against Influenza A virus A/WSN/33(H1N1) infected in human A549 cells assessed as reduction in M mRNA level at 1 uM pretreated 1 hr before viral infection by smRNA FISH followed by fluorescence microscopy; assay type: functional, organism-based; conditions: A/WSN/1933(H1N1); in short: as §6
A549 = test: Cytotoxicity against human A549 cells by MTT assay; assay type: cell-based
In short: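 MTT assay run according to the manufacturer's instructions, concurrently with NP immunostaining of infected A549 cultures.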

Sequence of Hemagglutinin (Influenza A virus (A/Puerto Rico/8/1934(H1N1))) (P03452 whole entry, the tested form may be a part): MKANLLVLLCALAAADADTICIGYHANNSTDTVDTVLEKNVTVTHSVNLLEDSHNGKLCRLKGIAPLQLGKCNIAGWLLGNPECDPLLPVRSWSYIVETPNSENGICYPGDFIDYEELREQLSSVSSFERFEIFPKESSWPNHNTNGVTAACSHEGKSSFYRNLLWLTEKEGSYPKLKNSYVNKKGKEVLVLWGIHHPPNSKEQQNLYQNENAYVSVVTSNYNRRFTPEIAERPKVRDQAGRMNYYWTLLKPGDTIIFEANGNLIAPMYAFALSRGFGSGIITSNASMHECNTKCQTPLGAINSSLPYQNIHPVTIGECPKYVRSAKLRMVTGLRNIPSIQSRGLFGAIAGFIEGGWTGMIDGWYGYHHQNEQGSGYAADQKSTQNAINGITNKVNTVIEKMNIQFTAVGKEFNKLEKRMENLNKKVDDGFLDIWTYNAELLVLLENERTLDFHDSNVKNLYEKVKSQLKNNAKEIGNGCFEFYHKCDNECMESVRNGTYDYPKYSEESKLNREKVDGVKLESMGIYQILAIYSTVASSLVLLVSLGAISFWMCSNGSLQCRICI

## CCN(c1ccccc1C)S(=O)(=O)c1cc(Cl)ccc1Cl
Influenza A virus [1]
  Activity: inactive
Influenza A virus [2]
  Activity: Active
Influenza A virus [3]
  Activity: Active
Influenza A virus [4]
  Activity: Active
[5]
  Activity: Active
Influenza A virus [6]
  Activity: Active
Influenza A virus [7]
  Activity: Active
Influenza A virus [8]; A549, 24 h
  IC50: 0.04 µM
Influenza A virus [8]; A549, time 24 hrs
  IC90: 1.2 µM
Influenza A virus [9]
  Activity: Active
Influenza A virus [10]
  Activity: inactive
Influenza A virus [11]
  Activity: Active
Influenza A virus [12]
  Activity: Active
Influenza A virus [13]
  Activity: Active
Influenza A virus [14]
  Activity: Active
Influenza A virus [15]
  Activity: Active
Influenza A virus [16]
  Activity: Active
Influenza A virus [17]
  Activity: Active
Influenza A virus [18]
  Activity: Active
Influenza A virus [19]
  Activity: Active
Influenza A virus [20]
  Activity: Active
Influenza A virus [21]
  IC50: 16.8 µM
Influenza A virus [22]
  Activity: Active
Influenza A virus [23]
  Activity: Active
[24]
  selectivity ratio: > 625
Influenza A virus [25]
  Activity: Active
A549
  CC10: > 25 µM
  CC50: > 25 µM
